Experimental data: ChEMBL document CHEMBL4261484, “Design, synthesis and anticonvulsant-analgesic activity of new N-[(phenoxy)alkyl]- and N-[(phenoxy)ethoxyethyl]aminoalkanols” (Medchemcomm, 2017)
Calls of active or inactive are those of the source.

Legend:
Mus musculus [1] = assay: Neurotoxicity in mouse assessed as motor impairment at 100 mg/kg, ip measured for one min by rotarod test; assay type: toxicity, organism-based; settings: in vivo, 1 min
Outline: (§1)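 Mice trained on an accelerating rotarod, then tested at least 24 h later after ip pretreatment, on a rod turning at 10 rpm. Neurotoxicity was scored as failure to stay on the rod for one minute. Read-out is mice impaired over mice tested.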

Mus musculus [2] = assay: Anticonvulsant activity in mouse assessed as protection against maximal electroshock-induced seizures at 100 mg/kg, ip; assay type: functional, organism-based
Outline: (§2)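 Mice dosed ip; maximal seizures induced by auricular electroshock (25 mA, 500 V, 50 Hz, 0.2 s). Endpoint: hind-limb tonic extension; animals without it scored protected. Read-out is number protected over number tested.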

Mus musculus [3] = assay: Toxicity in mouse at 100 mg/kg, ip measured during maximal electroshock seizure test; assay type: organism-based; settings: in vivo
Mus musculus [4] = assay: Toxicity in mouse at 20 mg/kg, ip measured during maximal electroshock seizure test; assay type: organism-based; settings: in vivo
Mus musculus [5] = assay: Toxicity in mouse at 15 mg/kg, ip measured during maximal electroshock seizure test; assay type: organism-based; settings: in vivo
Mus musculus [6] = assay: Anticonvulsant activity in ip dosed mouse assessed as protection against maximal electroshock-induced seizures; assay type: functional
Outline: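 Mice were dosed ip. Maximal seizures were induced by auricular electrodes (25 mA, 500 V, 50 Hz, 0.2 s). Absence of hind-limb tonic extension counted as protection. […] Motor impairment was scored on a 10 rpm rotarod, giving TD50 the same way.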

[7] = Neurotoxicity in ip dosed mouse assessed as motor impairment measured for one min by rotarod test; assay type: toxicity, organism-based; settings: in vivo; outline: as §1
[8] = Protection index, ratio of TD50 for neurotoxicity in ip dosed mouse by rotarod test to ED50 for anticonvulsant activity in mouse by maximal electroshock seizure test; assay type: toxicity, organism-based; settings: in vivo, read-out: Ratio TD50/ED50
Mus musculus [9] = assay: Anticonvulsant activity in mouse assessed as protection against maximal electroshock-induced seizures at 30 mg/kg, ip; assay type: functional, organism-based; outline: as §2
Mus musculus [10] = assay: Toxicity in mouse at 30 mg/kg, ip measured during maximal electroshock seizure test; assay type: organism-based; settings: in vivo
Mus musculus [11] = assay: Anticonvulsant activity in mouse assessed as protection against maximal electroshock-induced seizures at 10 mg/kg, ip; assay type: functional, organism-based; outline: as §2
Mus musculus [12] = assay: Toxicity in mouse at 10 mg/kg, ip measured during maximal electroshock seizure test; assay type: organism-based; settings: in vivo
Mus musculus [13] = assay: Anticonvulsant activity in mouse assessed as current strength required to induce tonic hind-limb extension in 50% of the animals at 20 mg/kg, ip by maximal electroshock seizure threshold test (reference value: 6.05 to 8.13 mA); assay type: functional
Mus musculus [14] = assay: Anticonvulsant activity in mouse assessed as increase in electroconvulsive threshold at 20 mg/kg, ip by maximal electroshock seizure threshold test relative to control; assay type: functional
Mus musculus [15] = assay: Anticonvulsant activity in mouse assessed as protection against subcutaneous pentylenetetrazole-induced seizures by measuring latency time of tonic seizures at 100 mg/kg, ip measured for 30 mins post pentylenetetrazole challenge at 0.5 hrs after compound dosing (reference value: 562.8 to 614.9 secs); assay type: functional
Mus musculus [16] = assay: Anticonvulsant activity in mouse assessed as protection against subcutaneous pentylenetetrazole-induced seizures by measuring latency time of tonic seizures at 30 mg/kg, ip measured for 30 mins post pentylenetetrazole challenge at 0.5 hrs after compound dosing (reference value: 562.8 to 614.9 secs); assay type: functional
Mus musculus [17] = assay: Anticonvulsant activity in mouse assessed as protection against subcutaneous pentylenetetrazole-induced seizures at 100 mg/kg, ip measured for 30 mins post pentylenetetrazole challenge at 0.5 hrs after compound dosing relative to control; assay type: functional
Mus musculus [18] = assay: Anticonvulsant activity in mouse assessed as protection against subcutaneous pentylenetetrazole-induced seizures at 30 mg/kg, ip measured for 30 mins post pentylenetetrazole challenge at 0.5 hrs after compound dosing relative to control; assay type: functional
Mus musculus [19] = assay: Analgesic activity in mouse assessed as decrease in time of paw licking during phase 1 at 32 mg/kg, ip measured for 5 mins by formalin test relative to control; assay type: functional; set-up: scale not given: the % may be the effect or the level left
Outline: (§3)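 Formalin test in mice: 20 μL of 5% formalin injected intraplantarly into the right hind paw. Each mouse was observed alone in a glass beaker for 30 min. Time (s) spent licking or biting the injected paw was recorded at 0–5 min (acute phase) and 15–30 min (inflammatory phase).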

Mus musculus [20] = assay: Analgesic activity in mouse assessed as decrease in time of paw licking during phase 2 at 32 mg/kg, ip measured for 15 to 30 mins by formalin test relative to control; assay type: functional; set-up: scale not given: the % may be the effect or the level left; outline: as §3
Mus musculus [21] = assay: Toxicity in mouse assessed as effect on spontaneous activity at 32 mg/kg, ip measured for 30 mins by photoresistor actometer relative to control; assay type: organism-based; settings: in vivo, 0.5 h
Outline: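 Mice dosed ip; locomotor activity by photoresistor actometers counting light-beam interruptions. Each mouse was habituated 30 min in a cage, then crossings were counted over a 30 min session. Data are mean ± SEM and % change vs control; unpaired t test.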

Mus musculus [22] = assay: Neurotoxicity in mouse assessed as motor impairment by measuring time of escaping from chimney at 32 mg/kg, ip measured for 60 secs (reference value: 8.87 +/- 1.79 secs); assay type: toxicity, organism-based; settings: in vivo, 1 min
Outline: (§4)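 Mice dosed ip; trained, selected animals placed in a horizontal tube 25 cm long and 2.5 cm in diameter, then tube reversed so mice must climb out backward. Read-outs: escape time (s) ± SEM and % animals losing coordination versus control. Unpaired t test.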

Mus musculus [23] = assay: Neurotoxicity in mouse assessed as motor impairment by measuring loss of coordination at 32 mg/kg, ip measured for 60 secs by chimney test relative to control; assay type: toxicity, organism-based; settings: in vivo, 1 min; outline: as §4
HepG2 [24] = assay: Cytotoxicity against human HepG2 cells assessed as effect on cell viability at 10 to 250 uM after 24 hrs by MTT assay; assay type: cell-based; settings: hepg2, 24 h
Outline: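 HepG2 cells grown in MEM with 10% FBS (37 °C, 5% CO2) and seeded at 1 × 10^4. After overnight culture, exposed to 10–250 μM for 24 h. MTT for 3 h, formazan dissolved, OD 570 nm. Viability is % of control ± SEM from three independent experiments.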

HepG2 [25] = assay: Cytotoxicity against human HepG2 cells assessed as effect on cell viability at 10 to 250 uM after 24 hrs by neutral red assay; assay type: cell-based; settings: hepg2, 24 h
Outline: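 HepG2 cells seeded at 5 × 10^4 per well, then after 24 h given medium with 10–250 μM for 24 h. Viability by neutral red staining, OD 570 nm. Results are % of control ± SEM, three independent experiments.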

[26] = Cytotoxicity against mouse CRL-2541 cells assessed as effect on cell viability at 10 to 250 uM after 24 hrs by MTT assay; assay type: cell-based
Mus musculus [27] = assay: Anticonvulsant activity in mouse assessed as protection against maximal electroshock-induced seizures at 20 mg/kg, ip; assay type: functional, organism-based; outline: as §2
Mus musculus [28] = assay: Anticonvulsant activity in mouse assessed as protection against maximal electroshock-induced seizures at 60 mg/kg, ip; assay type: functional, organism-based; outline: as §2
Mus musculus [29] = assay: Neurotoxicity in mouse assessed as motor impairment at 30 mg/kg, ip measured for one min by rotarod test; assay type: toxicity, organism-based; settings: in vivo, 1 min; outline: as §1

Row | SMILES | Activity (Mus musculus [1]) | Activity (Mus musculus [2]) | Activity (Mus musculus [3]) | ED50 (Mus musculus [6]) | TD50 at 1 min [7] | selectivity ratio [8] | other results
1 | Cc1cccc(Cl)c1OCCOCCNC[C@H](O)c1ccccc1 | Toxic |  |  |  |  |  | 
2 | Cc1cccc(Cl)c1OCCCCNC(C)CO (racemic) |  | Active | Non-Toxic | 19.1 mg/kg | 45.7 mg/kg | 2.4 | Activity (Mus musculus [4]): Non-Toxic; Activity (Mus musculus [5]): Non-Toxic
3 | Cc1ccc(Cl)c(OCCN2CCC(O)CC2)c1 | Toxic | Active | Non-Toxic |  |  |  | 
4 | CC[C@@H](CO)NCCCCOc1cc(C)ccc1Cl | Toxic | Active | Non-Toxic |  |  |  | Activity (Mus musculus [9]): inactive; Activity (Mus musculus [10]): Non-Toxic
5 | Cc1ccc(OCCN[C@H]2CCCC[C@@H]2O)c(C)c1 (racemic) |  | Active | Non-Toxic | 31.8 mg/kg | 76.8 mg/kg | 2.41 | Activity (Mus musculus [11]): inactive; Activity (Mus musculus [12]): Toxic; Activity (Mus musculus [13]): 9.33 mA; Activity (Mus musculus [14]): 23.9%; Time (Mus musculus [15]): 921 s; Time (Mus musculus [16]): 576.4 s; Activity (Mus musculus [17]): 57.71%; Activity (Mus musculus [18]): 2.42%; Activity (Mus musculus [19]): 18.55%; Activity (Mus musculus [20]): 46.16%; Activity (Mus musculus [21]): 8.2%; Time (Mus musculus [22]): 4.75 s; Activity (Mus musculus [23]): 0%; Activity (HepG2 [24]): Non-Toxic; Activity (HepG2 [25]): Non-Toxic; Activity [26]: Non-Toxic
6 | Cc1cccc(C)c1OCCOCCNCC(O)c1ccccc1 (racemic) |  | Active | Non-Toxic | 13 mg/kg | 36 mg/kg | 2.76 | Activity (Mus musculus [27]): Active; Activity (Mus musculus [12]): Non-Toxic; Activity (Mus musculus [4]): Non-Toxic; Activity (Mus musculus [5]): Non-Toxic
7 | Cc1cccc(C)c1OCCCCN[C@H]1CC[C@H](O)CC1 |  |  | Toxic |  |  |  | Activity (Mus musculus [28]): inactive
8 | CC[C@H](CO)NCCCCOc1cc(C)ccc1Cl | Toxic | Active | Non-Toxic |  |  |  | Activity (Mus musculus [10]): Non-Toxic; Activity (Mus musculus [29]): Non-Toxic
9 | CCC(CO)NCCCCOc1cc(C)ccc1Cl (racemic) | Toxic | Active | Non-Toxic |  |  |  | Activity (Mus musculus [10]): Non-Toxic; Activity (Mus musculus [29]): Non-Toxic
10 | Cc1cccc(Cl)c1OCCCCN[C@H]1CC[C@H](O)CC1 |  | Active | Non-Toxic | 41.1 mg/kg | 50 mg/kg | 1.22 | 
11 | Cc1cccc(Cl)c1OCCCCN[C@H]1CCCC[C@@H]1O.Cl (racemic) | Toxic |  | Toxic |  |  |  | 
12 | CCC(CO)NCCOCCOc1cc(C)ccc1Cl (racemic) | Toxic | Active |  |  |  |  | Activity (Mus musculus [29]): Non-Toxic
